Series [1] relates to Mus musculus. Nature of the series: Percent injected radioactivity was determined in urine after intravenous administration into the tail vein of male swiss albino mice after 60 min. Type of series: ADME, organism-based. To be noted: in vivo, 1 h. The arrangement: concentration or dose not given beside the values. The essentials:
(§1)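 Mice weighing 20–25 g received 0.2 mL (2 μCi) and were held in metabolic cages. At 60 min they were killed with ether, with the penis ligated. Organs were γ-counted, tail counts were subtracted from the dose, and values are the mean of five ±SD.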

The test system of series [2] is Mus musculus. Nature of the series: Percent injected radioactivity was determined in intestine after intravenous administration into the tail vein of male swiss albino mice, after 60 min. To be noted: in vivo, 1 h. Type of series: ADME, organism-based. The method, boiled down:
as §1

Series [3] concerns Mus musculus. In words: Percent injected radioactivity was determined in kidney after intravenous administration into the tail vein of male swiss albino mice after 60 min. In kind it is ADME, organism-based. To be noted: in vivo, 1 h. The method, boiled down:
as §1

Series [4] concerns Mus musculus. Nature of the series: Percent injected radioactivity was determined in liver and gallbladder after intravenous administration into the tail vein of male swiss albino mice after 60 min. To be noted: in vivo, 1 h. Type of series: ADME, organism-based. The arrangement: concentration or dose not given beside the values. The method, boiled down: as §1
The test system of series [5] is Mus musculus. In words: Percent injected radioactivity was determined in muscle after intravenous administration into the tail vein of male swiss albino mice after 60 min. In kind it is ADME, organism-based, Muscle tissue. On the set-up: concentration or dose not given beside the values. To be noted: in vivo, 1 h. The essentials: as §1
Series [6] deals with Mus musculus. In words: Percent injected radioactivity was determined in blood after intravenous administration into the tail vein of male swiss albino mice after 60 min. In kind it is ADME, organism-based. To be noted: in vivo, 1 h. The essentials:
as §1

Series [7] is described as follows: Acidity constant pK2 was measured. In kind it is ADME. To be noted: read-out: pK2. The essentials: (§2)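 Acid-base titration of the free ligands over a pH range, followed by the chemical shifts of nonlabile protons. Macroscopic constants were assigned to the COOH, SH and NH⁺ dissociation steps; microscopic constants were not obtained.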
Series [8] can be described thus: Acidity constant pK3' was measured. Type of series: ADME. To be noted: read-out: pK3'. The essentials:
as §2

Series [9] is described as follows: Acidity constant pK3 was measured. In kind it is ADME. To be noted: read-out: pK3. The essentials: as §2
A short description of series [10]: Acidity constant pK1 was measured. In kind it is ADME. To be noted: read-out: pK1. The method, boiled down: as §2

The source of these data is ChEMBL document CHEMBL1121974, “Structure-activity relationships of some technetium-99m labeled [(thioethyl)amino] carboxylates” (J Med Chem, 1982).

For `CCSCCN(CC(=O)O)CC(=O)O`, the Radioactivity stood at 34.1% with Mus musculus [1]; 25.533% with Mus musculus [2]; 3.567% in the series with Mus musculus [3]; 8.568% in the series on Mus musculus [4]; 3.56% in the series with Mus musculus [5]; 4.55% in the series on Mus musculus [6].

As for `CCCCSCCN(CC(=O)O)CC(=O)O`, the Radioactivity in the series with Mus musculus [1] worked out at 15.967%; with Mus musculus [2], 52.4%; in the series on Mus musculus [3], 2.767%; in the series on Mus musculus [4] it was 12.7%; in the series on Mus musculus [5], 4.013%; in the series with Mus musculus [6] it was 2.8%.

With `O=C(O)CN(CCS)CCN(CCS)CC(=O)O`, the Radioactivity with Mus musculus [1] turned out to be 39.5%; with Mus musculus [2], 16.924%; in the series on Mus musculus [3] it was 5.62%; in the series with Mus musculus [4] it was 4.3%; with Mus musculus [5], 3.472%; in the series with Mus musculus [6], 3.46%. The pKa in [7] stood at 9; in [8], 4.6; in [9] it was 11.6; in series [10], 1.1.

As for `O=C(O)CN(CCSSCCN(CC(=O)O)CC(=O)O)CC(=O)O`, the Radioactivity is listed as 50.09% in the series on Mus musculus [1]; 8.9% with Mus musculus [2]; 4.24% in the series with Mus musculus [3]; 3.085% with Mus musculus [4]; 7.97% in the series with Mus musculus [5]; 4.64% in the series on Mus musculus [6]. Further, the pKa in series [9] turned out to be 9.2; in series [10], 2.3.

As for `O=C(O)C(S)C(S)C(=O)O` (stereo not drawn), the Radioactivity turned out to be 30.04% in the series on Mus musculus [1]; 5.693% in the series with Mus musculus [2]; 21.823% in the series with Mus musculus [3]; 12.617% in the series with Mus musculus [4]; 24.17% in the series on Mus musculus [5]; 18.873% in the series with Mus musculus [6].

Consider `O=C(O)CN(CCS)CC(=O)O`, for which the Radioactivity with Mus musculus [1] was determined as 52.11%; with Mus musculus [2], 4.743%; in the series on Mus musculus [3], 5.677%; in the series on Mus musculus [4], 1.92%; in the series with Mus musculus [5], 7.553%; with Mus musculus [6] it was 3.598%. In addition, the pKa in [7] is 7.7; in [9] it was 10.6; in series [10] it was 1.9.

In the case of `O=C(O)CN(CCSc1ccc2ccccc2c1)CC(=O)O`, the Radioactivity in the series with Mus musculus [1] came out at 9.74%; in the series on Mus musculus [2], 51.3%; in the series with Mus musculus [3], 1.842%; with Mus musculus [4], 22.748%; in the series with Mus musculus [5], 5.254%; in the series with Mus musculus [6] it was 4.41%.

With `O=C(O)CN(CCSCc1ccccc1)CC(=O)O`, the Radioactivity in the series with Mus musculus [1] stood at 11.371%; in the series on Mus musculus [2] it was 58.02%; in the series with Mus musculus [3], 2.083%; with Mus musculus [4], 8.429%; in the series with Mus musculus [5] it was 3.32%; in the series on Mus musculus [6] it was 2.627%. Moreover, the pKa in series [9] came to 9.1; in series [10], 2.1.

For `Cl.O=C(O)CNCCS`, the Radioactivity in the series on Mus musculus [1] was 36.323%; in the series on Mus musculus [2] it was 16.702%; in the series with Mus musculus [3] it was 5.318%; with Mus musculus [4], 5.448%; in the series with Mus musculus [5] it was 6.988%; in the series with Mus musculus [6], 4.176%. The pKa came out at 8.5 in [7], 11.6 in [9] and 2.6 in [10].
